Test results: ChEMBL document CHEMBL1135484, “Structural features of azidopyridinyl neonicotinoid probes conferring high affinity and selectivity for mammalian alpha4beta2 and Drosophila nicotinic receptors” (J Med Chem, 2002)

Key:
Drosophila melanogaster = experiment: Selectivity ratio of Ki of Nicotinic acetylcholine receptor of Drosophila to Nicotinic acetylcholine receptor alpha4-beta2
[1] = biological target: Neuronal acetylcholine receptor; alpha4/beta2; experiment: Potency to displace [3H]nicotine binding to Nicotinic acetylcholine receptor alpha4-beta2 immuno-isolated from M10 cells; assay type: cell-based, Gallus gallus
[2] = Potency to displace [3H]IMI binding to Nicotinic acetylcholine receptor from Drosophila head membranes; design: species or system Drosophila melanogaster
In short: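 Drosophila head membranes as receptor source, competition against [3H]IMI binding; IC50 (concentration giving 50% inhibition of specific binding) fitted by iterative nonlinear least-squares regression.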

[N-]=[N+]=Nc1cc(Cn2ccs/c2=N\[N+](=O)[O-])cnc1Cl
Selectivity (Drosophila melanogaster): 44 | Ki [1]: 0.17 µM | Ki [2]: 0.0039 µM

[N-]=[N+]=Nc1cncc(Cn2ccnc2N[N+](=O)[O-])c1
Selectivity (Drosophila melanogaster): 10 | Ki [1]: 5.4 µM | Ki [2]: 0.54 µM

[N-]=[N+]=Nc1cc(Cl)ncc1Cn1ccsc1=N
Selectivity (Drosophila melanogaster): 29 | Ki [1]: 0.11 µM | Ki [2]: 3.2 µM

N=C1NCCN1Cc1ccc(Cl)nc1 [DESNITROIMIDACLOPRID]
Selectivity (Drosophila melanogaster): 364 | Ki [1]: 0.0022 µM | Ki [2]: 0.8 µM

[N-]=[N+]=Nc1cc(Cl)ncc1Cn1ccnc1N[N+](=O)[O-]
Selectivity (Drosophila melanogaster): 37 | Ki [1]: 16.9 µM | Ki [2]: 0.46 µM

N#C/N=c1\sccn1Cc1ccc(Cl)nc1 [THIACLOPRID OLEFIN]
Selectivity (Drosophila melanogaster): 86 | Ki [1]: 0.12 µM | Ki [2]: 0.0014 µM

O=[N+]([O-])Nc1nccn1Cc1ccc(Cl)nc1 [DEHYDROIMIDACLOPRID]
Selectivity (Drosophila melanogaster): 553 | Ki [1]: 0.47 µM | Ki [2]: 0.00085 µM

[N-]=[N+]=Nc1cc(CN2CCNC2=N[N+](=O)[O-])cnc1Cl [5-AZIDOIMIDACLOPRID]
Ki [1]: 0.34 µM

[N-]=[N+]=Nc1ccncc1Cn1ccsc1=N
Selectivity (Drosophila melanogaster): 36 | Ki [1]: 0.82 µM | Ki [2]: 30 µM

[N-]=[N+]=Nc1cc(CN2CCN=C2N)cnc1Cl
Selectivity (Drosophila melanogaster): 2190 | Ki [1]: 0.0026 µM | Ki [2]: 5.7 µM

[N-]=[N+]=Nc1cc(CN2CCN/C2=N\[N+](=O)[O-])cnc1Cl [5-AZIDOIMIDACLOPRID]
Selectivity (Drosophila melanogaster): 14 | Ki [2]: 0.024 µM

O=[N+]([O-])/N=C1\NCCN1Cc1ccc(Cl)nc1 [IMIDACLOPRID]
Selectivity (Drosophila melanogaster): 327 | Ki [2]: 0.0022 µM

N=c1sccn1Cc1ccc(Cl)nc1
Selectivity (Drosophila melanogaster): 256 | Ki [1]: 0.00039 µM | Ki [2]: 0.1 µM

O=[N+]([O-])NC1=NCCN1Cc1ccc(Cl)nc1 [IMIDACLOPRID]
Ki [1]: 0.72 µM

N#C/N=c1\sccn1Cc1cnc(Cl)c(N=[N+]=[N-])c1
Selectivity (Drosophila melanogaster): 4.3 | Ki [1]: 0.12 µM | Ki [2]: 0.028 µM

[N-]=[N+]=Nc1ccncc1Cn1ccnc1N[N+](=O)[O-]
Selectivity (Drosophila melanogaster): 27 | Ki [1]: 95.8 µM | Ki [2]: 3.6 µM

[N-]=[N+]=Nc1cc(Cn2ccnc2N[N+](=O)[O-])cnc1Cl
Selectivity (Drosophila melanogaster): 23 | Ki [1]: 0.3 µM | Ki [2]: 0.013 µM

Clc1ccc(C2CC3CCC2N3)cn1 (stereo unspecified) [EPIBATIDINE]
Ki [2]: 0.22 µM

O=[N+]([O-])/N=c1\sccn1Cc1ccc(Cl)nc1
Selectivity (Drosophila melanogaster): 486 | Ki [1]: 0.17 µM | Ki [2]: 0.00035 µM

CN1CCC[C@H]1c1cccnc1 [NICOTINE]
Ki [2]: 2 µM

[N-]=[N+]=Nc1cncc(Cn2ccsc2=N)c1
Selectivity (Drosophila melanogaster): 867 | Ki [1]: 0.0083 µM | Ki [2]: 7.2 µM

[N-]=[N+]=Nc1cc(Cn2ccsc2=N)cnc1Cl
Selectivity (Drosophila melanogaster): 1600 | Ki [1]: 0.00047 µM | Ki [2]: 0.75 µM
